# The source made the active and inactive calls. How the calls were made is not given here.
# Columns and labels:
# [1] = tested on: Yersinia pseudotuberculosis YPIII; assay: Inhibition of T3S in Yersinia pseudotuberculosis YPIII expressing yopE-luxAB at 100 uM after 3 hrs by luciferase reporter gene assay
# In short: (§1)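 Strain YPIII pIB102 (yopE-luxAB) grown overnight at room temperature in BHI with 5 mM EGTA and 20 mM MgCl2 (calcium depletion), adjusted to OD600 0.088–0.095. Compound added from DMSO at 1.56–200 µM final (eight concentrations). Shaken 1 h at room temperature, then 2 h at 37 °C. Decanal added and light emission read immediately. Triplicates, repeated at least three times.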
# [2] = tested on: Yersinia pseudotuberculosis YPIII; assay: Inhibition of T3S in Yersinia pseudotuberculosis YPIII expressing yopE-luxAB at 50 uM after 3 hrs by luciferase reporter gene assay; in short: as §1
# [3] = tested on: Yersinia pseudotuberculosis; assay: Antibacterial activity against Yersinia pseudotuberculosis expressing pIB102 at 100 uM after 23 hrs by broth dilution assay; type: functional, organism-based
# In short: (§2)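 Wild-type pIB102 grown overnight in LB at room temperature, diluted to OD600 = 0.1 in LB with 2.5 mM CaCl2. Compound added from DMSO stock to final 50 and 100 µM. Incubated at 37 °C with absorbance at 595 nm read over 23 h.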
# [4] = tested on: Yersinia pseudotuberculosis YPIII; assay: Inhibition of T3S in Yersinia pseudotuberculosis YPIII expressing yopE-luxAB at 3.13 uM after 3 hrs by luciferase reporter gene assay; in short: as §1
# [5] = tested on: Yersinia pseudotuberculosis YPIII; assay: Inhibition of T3S in Yersinia pseudotuberculosis YPIII expressing yopE-luxAB at 6.25 uM after 3 hrs by luciferase reporter gene assay; in short: as §1
# Escherichia coli [6] = assay: Antibacterial activity against Escherichia coli DH5[alpha] at 50 uM after 23 hrs by broth dilution assay; type: functional, organism-based
# In short: (§3)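 Overnight LB culture of E. coli DH5α grown at 37 °C, diluted to OD600 0.1 in LB with 2.5 mM CaCl2; compound added from DMSO stock to final 50 or 100 µM. Incubated at 37 °C with absorbance at 595 nm followed over 23 h.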
# [7] = tested on: Yersinia pseudotuberculosis YPIII; assay: Inhibition of T3S in Yersinia pseudotuberculosis YPIII expressing yopE-luxAB at 25 uM after 3 hrs by luciferase reporter gene assay; in short: as §1
# [8] = tested on: Yersinia pseudotuberculosis YPIII; assay: Inhibition of T3S in Yersinia pseudotuberculosis YPIII expressing yopE-luxAB at 200 uM after 3 hrs by luciferase reporter gene assay; in short: as §1
# [9] = tested on: Yersinia pseudotuberculosis YPIII; assay: Inhibition of T3S in Yersinia pseudotuberculosis YPIII expressing yopE-luxAB at 1.56 uM after 3 hrs by luciferase reporter gene assay; in short: as §1
# Escherichia coli [10] = assay: Antibacterial activity against Escherichia coli DH5[alpha] at 100 uM after 23 hrs by broth dilution assay; type: functional, organism-based; in short: as §3
# [11] = tested on: Yersinia pseudotuberculosis YPIII; assay: Inhibition of T3S in Yersinia pseudotuberculosis YPIII expressing yopE-luxAB at 12.5 uM after 3 hrs by luciferase reporter gene assay; in short: as §1
# [12] = tested on: Yersinia pseudotuberculosis; assay: Antibacterial activity against Yersinia pseudotuberculosis expressing pIB102 at 50 uM after 23 hrs by broth dilution assay; type: functional, organism-based; in short: as §2
SMILES,inhibition [1] [%],inhibition [2] [%],Activity [3],inhibition [4] [%],inhibition [5] [%],Activity (Escherichia coli [6]),inhibition [7] [%],inhibition [8] [%],inhibition [9] [%],Activity (Escherichia coli [10]),inhibition [11] [%],Activity [12]
O=C(N/N=C/c1ccc(Cl)cc1O)c1ccc(Br)cc1,22,27,inactive,11,14,inactive,29,10,-6,inactive,26,inactive
COc1cc([N+](=O)[O-])cc(/C=N/NC(=O)CC#N)c1O,39,39,inactive,4,14,inactive,27,43,-4,inactive,24,inactive
CC(C)(C)c1cc(/C=N/NC(=O)COc2ccc([N+](=O)[O-])cc2)c(O)c(C(C)(C)C)c1,18,18,inactive,-2,7,inactive,12,4,,inactive,14,inactive
COc1ccc(Br)c(C(=O)N/N=C/c2cc([N+](=O)[O-])cc([N+](=O)[O-])c2O)c1,30,30,inactive,0,13,inactive,23,25,-7,inactive,12,inactive
COc1ccc(C(=O)N/N=C/c2cc(I)cc(I)c2O)cc1OC,33,24,inactive,4,19,inactive,30,40,,inactive,23,inactive
O=C(N/N=C/c1cc([N+](=O)[O-])cc([N+](=O)[O-])c1O)c1ccc(Br)cc1,22,22,inactive,-6,9,inactive,19,18,,inactive,12,inactive
O=C(COc1ccc(F)cc1)N/N=C/c1cc(I)cc(I)c1O,36,30,inactive,0,15,inactive,21,44,,inactive,18,inactive
CC(C)(C)c1ccc(O)c(/C=N/NC(=O)c2ccc(Br)cc2)c1,34,39,inactive,0,19,inactive,34,37,4,inactive,29,inactive
COc1ccc(Br)c(/C=N/NC(=O)CC#N)c1O,57,25,inactive,12,17,inactive,20,59,-9,inactive,18,inactive
CCN(CC)c1ccc(/C=N/NC(=O)COc2ccc(F)cc2)c(O)c1,58,54,inactive,11,17,inactive,35,50,,inactive,23,inactive
COc1ccc(/C=N/NC(=O)CCc2ccc(O)cc2)c(O)c1,45,22,inactive,-1,4,inactive,12,88,-2,inactive,16,inactive
O=C(CC12CC3CC(CC(C3)C1)C2)N/N=C/c1cc([N+](=O)[O-])cc([N+](=O)[O-])c1O,20,18,inactive,-5,1,inactive,6,13,,inactive,10,inactive
COc1ccc(/C=N/NC(=O)C(N)=O)c(O)c1,94,73,inactive,-6,4,inactive,13,97,,inactive,8,inactive
COc1cc(/C=N/NC(=O)COc2ccc([N+](=O)[O-])cc2)c(O)c(OC)c1,14,16,inactive,-1,13,inactive,18,-2,,inactive,14,inactive
Cc1nnsc1C(=O)N/N=C/c1cc(F)cc(Cl)c1O,,,,,,inactive,,,,inactive,,
COc1cccc(/C=N/NC(=O)c2cc(OC)c(OC)c(OC)c2)c1O,65,43,inactive,14,17,inactive,20,68,,inactive,15,inactive
COc1cc([N+](=O)[O-])cc(/C=N/NC(=O)c2ccncc2)c1O,42,35,inactive,8,16,inactive,28,51,,inactive,21,inactive
COc1cc(Br)cc(/C=N/NC(=O)C(N)=O)c1O,47,9,inactive,-4,1,inactive,10,78,,inactive,8,inactive
O=C(CCc1ccc(O)cc1)N/N=C/c1c(O)cc(O)cc1O,36,29,inactive,18,20,inactive,25,46,,inactive,23,inactive
COc1cccc(C(=O)N/N=C/c2cc(C(C)(C)C)cc(C(C)(C)C)c2O)c1,21,23,inactive,4,7,inactive,14,11,,inactive,13,inactive
COc1ccc(C(=O)N/N=C/c2cc(F)cc(Cl)c2O)cc1OC,56,38,inactive,,6,inactive,10,64,-10,inactive,0,inactive
COc1ccc(Br)c(C(=O)N/N=C/c2ccc(Cl)cc2O)c1,49,36,inactive,14,10,inactive,31,58,,inactive,25,inactive

# — ChEMBL document CHEMBL1156948, “Statistical molecular design of a focused salicylidene acylhydrazide library and multivariate QSAR of inhibition of type III secretion in the Gram-negative bacterium Yersinia” (Bioorg Med Chem, 2010)
